B1: tRNA (parent)
chain: GUUCCGUUGGCGUAAUGGUAACGCGUCUCCCUCCUAAGGAGAAGACUGCGGGUUCGAGUCCCGUACGGAACG

This sample holds only a part of the variants without activity.

Variants of B1 are the subject of this series. Description: yeast fitness relative to wild type (ratio to wild type); higher = fitter; tRNA-Arg(CCU), competitive growth, 37 C, YPD. Summed up: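 Variants of the tRNA-Arg(CCU) gene were chemically synthesised with a 3% per-site mutation rate across 69 sites and placed at the native genomic locus in Saccharomyces cerevisiae. Six parallel replicates of the pooled strains were competed in YPD at 37°C for 24 hours, and gene amplicons from the start and end populations were read by 100-nucleotide paired-end sequencing. Darwinian fitness relative to wild type was derived from changes in genotype frequencies. Genotypes required ≥ 100 starting reads, and estimates < 0.5 were set to 0.5.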
On to C11G U16C A21U, for which the yeast fitness is at most 0.5.

With C11G U26C A45C A57C U59G, the yeast fitness is at most 0.5.

For C11U C30U C49U, the yeast fitness turned out to be 0.646.

Turning to C11U A37G A57G A70C, the yeast fitness is at most 0.5.

Regarding C11U A36U, the yeast fitness was found to be 0.606.

For the variant C11U A36C, the yeast fitness is 0.641.

Regarding C11U A40C U53A A69C A70U, the yeast fitness is at most 0.5.

Turning to C11U C27A G56C C62A A65C, the yeast fitness was at most 0.5.

Turning to C11U A14G A37C, the yeast fitness came to 0.737.

Take C11U A37C C46G C60U C61A: the yeast fitness was determined as 0.536.

In the case of C11U C31U A65C, the yeast fitness came to 0.52.

Turning to C11U A21C A42C A69C, the yeast fitness is at most 0.5.

For the variant C11U A15G U32A C49A G56C, the yeast fitness was at most 0.5.

Take C11U C27U C31U A36C G44C A45G G56C: the yeast fitness was at most 0.5.

Regarding C11U C30A U35A G38A C61G, the yeast fitness was at most 0.5.

As to C11G U32G C33U A37U, the yeast fitness was at most 0.5.

Take C11U C30A G51A G67A: the yeast fitness was at most 0.5.

In the case of C11U C27U C46U A57U, the yeast fitness turned out to be 0.647.

In the case of C11U C27G A43U, the yeast fitness turned out to be 0.52.

As to C11U C27G A43C, the yeast fitness worked out at 0.577.

As for C11U A14U U28A C33U, the yeast fitness turned out to be 0.535.

In the case of C11G U28A G39A G48A G67A, the yeast fitness was at most 0.5.

Regarding C11U C22G U47C U53G, the yeast fitness is at most 0.5.

For C11U C31G U64G A69G, the yeast fitness worked out at 0.842.

For the variant C11U C31G C34G A43U C61U A65U, the yeast fitness was at most 0.5.

Take C11U A21G: the yeast fitness was found to be 0.922.

C11U A21U: the yeast fitness stood at 1.02.

In the case of C11G U19G A45C, the yeast fitness was at most 0.5.

Consider C11U C34G A37U, for which the yeast fitness was at most 0.5.

For C11G U28C, the yeast fitness worked out at 0.653.

Turning to C11U C55A U64C, the yeast fitness was at most 0.5.

C11U C33G A65C: the yeast fitness was 0.694.

On to C11G G25A A36U, for which the yeast fitness stood at 0.615.

As to C11U A15C C27A G39C, the yeast fitness was at most 0.5.

Regarding C11U C22U G44C U64G, the yeast fitness stood at 0.534.

Turning to C11U C29U C61U U64C, the yeast fitness is at most 0.5.

As to C11U C49U C61G A65C, the yeast fitness is 0.534.

With C11G G23A C34G, the yeast fitness was at most 0.5.

For C11U C34U G41A, the yeast fitness was at most 0.5.

Take C11G G25A C29U C34U: the yeast fitness was at most 0.5.

Take C11U A15G G63C C66U: the yeast fitness was at most 0.5.

Turning to C11U C22A, the yeast fitness stood at 0.882.

Turning to C11U A14C A15G U26A C34A G63A, the yeast fitness is at most 0.5.

On to C11U A70G, for which the yeast fitness is 0.978.

As for C11G G18C U26C C31G C46U C55U, the yeast fitness was at most 0.5.

C11U A14U C27U A40G: the yeast fitness is at most 0.5.

C11G G25A U32C G50A G51U U59A U64A: the yeast fitness came to 0.628.

As to C11U A42U A43G G52C C60G, the yeast fitness is at most 0.5.

C11U C27U U35C C61G: the yeast fitness amounted to 0.606.

For the variant C11U C33U A43G, the yeast fitness worked out at 0.595.

C11U C24G C33A A40C A69C: the yeast fitness was determined as 0.72.

As for C11U A36G C46U, the yeast fitness was 0.77.

Regarding C11U A20C U47G, the yeast fitness is at most 0.5.

As to C11U C55A C62U, the yeast fitness was at most 0.5.

As to C11G U13C A37U, the yeast fitness was at most 0.5.

As for C11U C34G C55G U59C C60U G67U, the yeast fitness was at most 0.5.

Turning to C11U C60U C62G, the yeast fitness stood at 0.588.

Turning to C11U C60U C62U, the yeast fitness is at most 0.5.

For the variant C11U A43C G68A, the yeast fitness is 0.545.

As to C11U A37C G56A, the yeast fitness was at most 0.5.

Consider C11G U26C, for which the yeast fitness came out at 0.569.

Take C11U A57U A70C: the yeast fitness worked out at 0.512.

Regarding C11U C29U G39A, the yeast fitness worked out at 0.619.

In the case of C11U A15U G51A G56C, the yeast fitness was at most 0.5.

In the case of C11U C34G A42C, the yeast fitness is at most 0.5.

Turning to C11U C49G, the yeast fitness turned out to be 0.892.

Consider C11G U16A U28C C29U G39A U59G G67U, for which the yeast fitness was at most 0.5.

On to C11U A42G C60A, for which the yeast fitness was at most 0.5.

Turning to C11U A40U C46A, the yeast fitness was found to be 0.74.

C11U A40U C46U: the yeast fitness turned out to be 0.637.

Consider C11G G23C G25A, for which the yeast fitness turned out to be 0.977.

C11U C24G C33A A40C U53C: the yeast fitness came to 0.626.

With C11U C22A C29G C33U A57U A70U, the yeast fitness was at most 0.5.

Take C11U C27U C31A U35C C55G C66U A70C: the yeast fitness was 0.512.

Consider C11U C22U G44C, for which the yeast fitness came out at 0.553.

As for C11G G51C, the yeast fitness came out at 0.58.

On to C11U A40U G67A, for which the yeast fitness was at most 0.5.

For C11G G23C C49A C66G, the yeast fitness is at most 0.5.

Regarding C11U C46G, the yeast fitness was 0.986.

Regarding C11U C29U C49A, the yeast fitness is at most 0.5.

Take C11G U26A U54C: the yeast fitness was at most 0.5.

For the variant C11G U35A, the yeast fitness came to 0.528.

For C11U C27U C31A U35C C55G C62U C66U A70C, the yeast fitness was at most 0.5.

Take C11U A45C U59C: the yeast fitness is at most 0.5.

As to C11U C33G A36U A42G, the yeast fitness is at most 0.5.

With C11U A15C C27G C30U C46A, the yeast fitness is at most 0.5.

On to C11U A57U A65U, for which the yeast fitness is 0.653.

With C11U C29U U35C, the yeast fitness was at most 0.5.

For the variant C11U C60G, the yeast fitness is 0.607.

For the variant C11U A15U C22U, the yeast fitness is 0.507.

As for C11G G52C U54C A57U, the yeast fitness was at most 0.5.

With C11U C29G C33U G39U C60U A65U A69U, the yeast fitness is at most 0.5.

As for C11G G18C C49A A70C, the yeast fitness is at most 0.5.

As for C11U A15U C27G A40C, the yeast fitness is at most 0.5.

As to C11U C24G C33G, the yeast fitness came out at 0.541.

With C11U A15G A69C, the yeast fitness came out at 0.75.

On to C11G U28A G39A, for which the yeast fitness was at most 0.5.

Consider C11U A36G C46U G56A, for which the yeast fitness was at most 0.5.

On to C11G G44C C66A, for which the yeast fitness was 0.614.

Take C11G G56C: the yeast fitness was 0.627.

C11U C29U A40C C49G: the yeast fitness stood at 0.648.

C11U C34U G48A: the yeast fitness is at most 0.5.

Regarding C11G G51A C60U, the yeast fitness is 0.79.

On to C11U A21U G50C, for which the yeast fitness is 0.788.

As for C11U C30A C49U G67U, the yeast fitness was at most 0.5.

Take C11U C30A U32G C49U C55G: the yeast fitness was at most 0.5.

On to C11G G18C U26C C31G C46U C60G C61G A65C, for which the yeast fitness amounted to 0.61.

With C11U A42U, the yeast fitness is 0.897.

On to C11U C27A, for which the yeast fitness worked out at 0.791.

For C11U A21G A70C, the yeast fitness stood at 0.818.

For the variant C11U A15C G56A, the yeast fitness came to 0.57.

Consider C11G G39C U47C C60A C61G, for which the yeast fitness was at most 0.5.

As for C11U C34U G38A G44C, the yeast fitness was 0.541.

With C11U C34G G50C, the yeast fitness was 0.576.

Regarding C11U A21G C55G, the yeast fitness was found to be 0.566.

As for C11U A15U C22U G67A, the yeast fitness is at most 0.5.

Turning to C11G G23C, the yeast fitness is 1.07.

In the case of C11G G18U C22U G39C C49G A57U A69U, the yeast fitness is at most 0.5.

C11G G23C C49U G56A G63A: the yeast fitness was at most 0.5.

For C11G G48C, the yeast fitness was found to be 0.687.

For C11U A15C C30U A42C, the yeast fitness was at most 0.5.

C11G U26C C61U C62G: the yeast fitness is 0.62.

With C11U A14C A40C G44C C55G, the yeast fitness was at most 0.5.

As for C11G G38C C49A, the yeast fitness was 0.583.

C11U A20C C29A C31U U32C A65C: the yeast fitness is at most 0.5.

Turning to C11U A15U, the yeast fitness is 0.757.

Regarding C11U A42C A69U, the yeast fitness was 0.773.

As to C11U A36G A70G, the yeast fitness is 0.672.

In the case of C11U A36C C46G, the yeast fitness was at most 0.5.

In the case of C11U A21C A43G, the yeast fitness was at most 0.5.

Consider C11U A14G C24G C27U G41A A42C G67C, for which the yeast fitness was at most 0.5.

With C11G U59A, the yeast fitness was found to be 0.641.

For the variant C11U A20U G68A A70C, the yeast fitness was found to be 0.515.

Regarding C11G U16C A21U C30G G50C, the yeast fitness was at most 0.5.

Take C11U A14U C24G G44A C49U G67U: the yeast fitness was at most 0.5.

Regarding C11G U19C C27G U28G, the yeast fitness was at most 0.5.

With C11U A65U G67C, the yeast fitness was at most 0.5.

On to C11G G48A A69U, for which the yeast fitness was at most 0.5.

Regarding C11G G39A, the yeast fitness was 0.63.

C11U A43U: the yeast fitness came to 0.907.

C11U A43C: the yeast fitness was 0.686.

With C11U A43U A70U, the yeast fitness turned out to be 0.764.

Regarding C11U A42C C49G, the yeast fitness was at most 0.5.

With C11G U13G G23C C34U U59C C66U, the yeast fitness was at most 0.5.

As to C11U C29U C55U, the yeast fitness was at most 0.5.

Turning to C11U C46U U59C, the yeast fitness came out at 0.767.

As for C11G U16A U26A C34U C55G, the yeast fitness is at most 0.5.

Turning to C11U A37U G38A, the yeast fitness is at most 0.5.

Turning to C11U C55G G63C G67C, the yeast fitness was at most 0.5.

As to C11U A14C U54A, the yeast fitness was at most 0.5.

Take C11G G68C: the yeast fitness was determined as 0.597.

C11G G25A C62U: the yeast fitness is at most 0.5.

In the case of C11G U13G A21G, the yeast fitness came to 0.785.

Take C11U C31G: the yeast fitness was 0.791.

Consider C11U A14G U35C C60G, for which the yeast fitness is at most 0.5.

For C11U C22G C34A C49U, the yeast fitness was at most 0.5.

For C11U A15U G52A C61G, the yeast fitness is at most 0.5.

Turning to C11U A40C U53A, the yeast fitness is 0.586.

With C11G U13A U16G U26A C66U, the yeast fitness is at most 0.5.

C11G G44C: the yeast fitness was 0.639.

On to C11U C24U C34G A70G, for which the yeast fitness is at most 0.5.

Regarding C11U C31G A45G G56U, the yeast fitness was at most 0.5.

C11G G25A A36U C60U: the yeast fitness is at most 0.5.

With C11U A21U G39C C55U, the yeast fitness is at most 0.5.

Take C11U C34A A36C G68C: the yeast fitness was at most 0.5.

As to C11U A14G C46A G51A, the yeast fitness amounted to 0.615.

In the case of C11U A20G U35A, the yeast fitness was at most 0.5.

(Values after the RNAGym collection of RNA variant scans (doi:10.1126/science.aae0568).)
